B1: tRNA (parent)
chain: GUUCCGUUGGCGUAAUGGUAACGCGUCUCCCUCCUAAGGAGAAGACUGCGGGUUCGAGUCCCGUACGGAACG

Variants of: B1
Assay: yeast fitness, log relative to wild type (ln ratio); higher = fitter; tRNA-Arg(CCU), competitive growth, 37 C, 1 M NaCl
Outline: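 For each genotype, fitness is defined as the natural log of its generation number over the wild type's. The tRNA-Arg(CCU) variant library was on a HIS3 centromeric plasmid in BY4742 with the chromosomal gene removed, and pools were first grown 4 generations in SC-HIS at 30 °C and then ~6.5 generations (~26.5 h) in SC-HIS 1M NaCl at 37 °C. Generations were calculated from OD-scaled log2 output/input frequency, weighted by inverse variance across replicates, using counts from 125 bp paired-end Illumina sequencing.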

Variant	yeast fitness (ln)
G6U A43C C46U C66U A69G A70U	-0.347
G6U A43C C46U C66U A69G A70G	-0.313
U2C A43C C66U A70U C71U	-0.424
G1A G6U A43C C46U	-0.155
G1A G6U A43C C66U A69G A70G	-0.469
G1A U2G G6A A43C C66U A69G A70U	-0.45
U2G G6A C46U C66U A70U	-0.000351
G1A U2G C46U A69G A70G	-0.163
U2G C27U A43C C46U C66A C71U	-0.182
G1A A43C A69G	-0.145
G1A U2G G6A A43C C46U C66U A69G A70U	-0.306
U2C A43C A69G A70G	-0.0256
U2C G6A A43C C46U A69G C71U	-0.0945
C27U A43C A70U C71U	-0.181
U2C G6A C27U A69G A70G	-0.252
U2G A43C C66U A69G A70U C71U	-0.468
U2C G6U C27U C66U A70G C71U	-0.57
U2G G6A A43C C66A A69G A70U C71U	-0.329
G1A U2G G6A A43C C46U A69G C71U	-0.206
G1A G6A C66U C71U	-0.0242
C27U C46U A69G A70U	-0.209

Variant	yeast fitness (ln)
U2G A43C C46U C66U A69G A70U	-0.172
G1A C27U C66U A69G A70G	-0.211
G1A U2C G6U A43C C46U C66A A70G	-0.000562
G1A G6A C66U A69G	-0.346
G6U C27U A70G C71U	-0.368
G1A G6U C27U A43C C66U A70G	-0.609
G1A U2G C27U C46U A69G A70G C71U	-0.292
G1A U2C A43C A69G C71U	-0.202
U2C G6U C27U A43C C66U A69G C71U	-0.522
G1A G6U C27U A43C C46U C66A C71U	-0.138
G1A A43C C46U C66U	-0.151
C27U A43C C66U A69G A70G C71U	-0.318
U2G G6A C27U C46U A69G A70G C71U	-0.194
U2G G6U A43C C46U C66A A69G A70G C71U	-0.228
U2C G6U C66A A69G A70G C71U	-0.00896
G1A A43C A69G A70G C71U	-0.353
G6U C66U A70G	-0.383
G1A U2C C27U A43C C66A A70U C71U	-0.331
U2G G6A A70U C71U	-0.107
G1A U2C A43C C46U C66U A69G A70U	-0.195
U2G C27U A43C A69G A70U	-0.267

Variant	yeast fitness (ln)
G1A U2C A69G A70G C71U	-0.0058
U2C C46U C66U A69G A70G C71U	-0.0462
U2G G6A A43C C66A C71U	-0.347
G1A G6U C27U A43C C46U C66A A69G A70G	-0.432
C46U C71U	-0.00784
U2C G6U A43C A70U	-0.118
G1A U2C G6U C71U	-0.159
G1A A43C C46U C66U A69G C71U	-0.295
U2C A43C C46U A69G	-0.182
G6U C27U A43C C46U A69G A70G	-0.339
G1A U2G A70G C71U	-0.212
G6A C66U A69G A70G	-0.0412
G1A C27U C46U C66A C71U	-0.148
G1A U2C G6A C27U C66U A70U C71U	-0.261
G1A U2C C27U A43C A69G A70U C71U	-0.345
C27U C46U A70U	-0.0227
U2G C27U A43C C66A A70G C71U	-0.257
G6A C27U A43C C46U C66U	-0.0283
G1A G6A A43C C66U A69G A70U C71U	-0.402
G6A C27U C46U C71U	-0.176
U2G C46U C66U A69G A70G C71U	-0.114

Variant	yeast fitness (ln)
G1A G6U C66A C71U	0.00231
G1A U2G G6U C46U C66A A70G C71U	-0.511
G1A U2G C27U A43C A69G A70U	-0.281
U2C G6U A43C C66U C71U	-0.349
U2C C66A A70U C71U	-0.0799
G1A G6A C27U A43C C66U A69G A70G C71U	-0.487
G6A C27U A43C C46U C66A A69G A70U	-0.28
U2G G6A C27U C46U C66A A69G A70G C71U	-0.251
U2C A43C C46U C66A A70U C71U	-0.169
G1A U2G G6U C27U C66U A69G C71U	-0.425
U2G G6A C27U A43C C46U C66A A70U C71U	-0.331
A43C C46U C66U A69G	-0.172
G1A G6U C46U C66U A70G	-0.195
G1A U2G G6U C66A C71U	-0.193
C27U A43C C66A A69G A70U C71U	-0.513
G1A G6U C27U A43C C46U C66A A70G	-0.319
U2G G6U C66A A69G A70G	-0.25
G6U A43C C46U C66A A69G A70G	-0.147
G1A U2C G6A C27U C46U A69G A70G C71U	-0.489
G1A G6U C27U A43C A69G A70U	-0.481
G1A G6U C27U A43C A69G A70G	-0.536
